# In ChEMBL document CHEMBL1132218, “3-Amino-5-phenoxythiophenes: syntheses and structure-function studies of a novel class of inhibitors of cellular L-triiodothyronine uptake” (J Med Chem, 1999):
# Tests used:
# HepG2 = assay: Compound was tested for inhibition of L-T3 (triiodothyronine) uptake in human HepG2 hepatoma cells at 10e-5 M; assay type: functional
# Procedure, shortened: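 HepG2 cells kept in DMEM with 10% FCS at 37 °C, grown to confluence (2×10⁶ cells/well), then serum-free overnight. Incubated 2 min at 37 °C in DMEM with 10^-11 M [¹²⁵I]-L-T₃; solvent-matched controls; nondisplaceable uptake from duplicates with 10^-5 M unlabeled L-T₃. Five PBS (pH 7.4) washes at room temperature, 0.1 M NaOH harvest, cell-associated radioactivity counted.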
# [1] = Partition coefficient (logP); assay type: physicochemical; conditions: octanol/water
# Procedure, shortened: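 Octanol–water partition coefficient calculated computationally, not measured experimentally.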
Compound,inhibition at 10 µM (HepG2) [%],logP [1]
N#Cc1c(Oc2ccccc2)sc(C(=O)c2ccc([N+](=O)[O-])cc2)c1N,18,4.53
N#Cc1sc(Oc2ccccc2)c(C#N)c1N,21,2.54
Cc1cccc(Oc2sc(C(N)=O)c(N)c2C#N)c1,23,2.69
NC(=O)c1c(Oc2ccccc2)sc(C(=O)c2ccccc2)c1N,60,3.6
Cc1cccc(Oc2sc(C(=O)c3ccccc3)c(N)c2C#N)c1,57,5.25
Cc1cccc(Oc2sc(C#N)c(N)c2C#N)c1,26,3.04
N#Cc1c(Oc2ccccc2)sc(C(N)=O)c1N,14,2.19
Cc1cccc(Oc2sc(C(=O)c3ccc([N+](=O)[O-])cc3)c(N)c2C#N)c1,16,5.03
COC(=O)c1sc(Oc2ccccc2)c(C#N)c1N,41,3.66
COC(=O)c1sc(Oc2ccccc2)c(C(N)=O)c1N,26,3.11
N#Cc1c(Oc2ccccc2)sc(C(=O)c2ccccc2)c1N,61,4.75
COC(=O)c1sc(Oc2cccc(C)c2)c(C#N)c1N,19,4.16
COC(=O)c1sc(Oc2cccc(C)c2)c(C(N)=O)c1N,40,3.61
